Measurements collected from several papers.
Lines come from different studies, so protocols differ.
MAOB: Amine oxidase [flavin-containing] B (MAOB, Homo sapiens, UniProt P27338)
PKN1: Serine/threonine-protein kinase N1 (PKN1, Homo sapiens, UniProt Q16512)
PADI4: Protein-arginine deiminase type-4 (PADI4, Homo sapiens, UniProt Q9UM07)
CA9: Carbonic anhydrase 9 (CA9, Homo sapiens, UniProt Q16790)
HRH1: Histamine H1 receptor (HRH1, Homo sapiens, UniProt P35367)

N#Cc1ccc(NC(=O)c2ccccc2O)cc1  inhibition (MAOB; enzyme activity, inhibitor; 1 µM, 20 min): 32%
CO[C@H]1C[C@@H]2CC[C@@H](C)[C@@](O)(O2)C(=O)C(=O)N2CCCC[C@H]2C(=O)O[C@H]([C@H](C)C[C@@H]2CC[C@@H](OP(C)(C)=O)[C@H](OC)C2)CC(=O)[C@H](C)/C=C(\C)[C@@H](O)[C@@H](OC)C(=O)[C@H](C)C[C@H](C)/C=C/C=C/C=C/1C  activity vs control (PKN1; enzyme activity, inhibitor; 1 µM): 104%
CC(C)(C)n1nnc([C@H](CCCNC(=N)CF)NC(=O)c2ccccc2C(=O)O)n1  kinact/KI (PADI4; enzyme activity, inhibitor): 432 M⁻¹ s⁻¹
CCC(=O)NCC[C@@H]1CCc2cc(O)c3c(c21)CCO3  Km (Sulfotransferase 1A1 (SULT1A1, Homo sapiens, UniProt P50225); enzyme activity, substrate; pH 7): 19.2 µM
Cc1cc(N)ccc1NC(=O)c1ccccc1  inhibition (MAOB; enzyme activity, inhibitor; 1 µM, 20 min): -2%
N#CC1CSc2[nH]c(=O)sc2C1c1cn(-c2ccccc2)nc1-c1ccc(Br)cc1 (stereo not drawn)  inhibition (CA9; enzyme activity, inhibitor; 1 µM): 74.5%
CN(C)CCOC1c2ccccc2CCc2ccccc21  koff (HRH1; binding): 0.00215 s⁻¹
CN(C)C1CCN(CC#Cc2nn(C3CCCC3)c3nc(NCc4ccccc4)ncc23)C1 (stereo not drawn)  inhibition (Tyrosine-protein kinase HCK (HCK, Homo sapiens, UniProt P08631); enzyme activity, inhibitor, FRET; 0.1 µM): 2%
CN(C)c1ccc(-c2nc3ncc(Cl)c(N4CCN(CC(=O)Nc5nccs5)CC4)c3[nH]2)cc1  activity vs control (PKN1; enzyme activity, inhibitor; 1 µM): 32%
CN1CCN(C2c3ccccc3C=Cc3ccccc32)CC1  koff (HRH1; binding): 0.000583 s⁻¹
CCOC(=O)C1CSc2[nH]c(=O)sc2C1c1cn(-c2ccccc2)nc1-c1ccccc1 (stereo not drawn)  inhibition (CA9; enzyme activity, inhibitor; 10 nM): 15.6%
O=C(Nc1ccc(C(F)(F)F)cc1)c1cc2ccccc2cc1O  inhibition (MAOB; enzyme activity, inhibitor; 1 µM, 20 min): 67%
O=C(Nc1ccc(N2C(=O)c3ccccc3C2=O)c(Cl)c1)c1ncccc1O  Emax (Metabotropic glutamate receptor 1 (GRM1, Homo sapiens, UniProt Q13255); calcium signal, positive allosteric modulator; T-REx-293): 106%
CCOC(=O)C1CSc2[nH]c(=O)sc2C1c1cn(-c2ccccc2)nc1-c1ccc(Cl)cc1 (stereo not drawn)  inhibition (CA9; enzyme activity, inhibitor; 1 µM): 70.1%
O=C(Nc1ccc(OC(F)(F)F)cc1)c1ccccc1  inhibition (MAOB; enzyme activity, inhibitor; 1 µM, 20 min): 29%
CC#CC(=O)Nc1cc2c(Nc3ccc(F)c(Cl)c3)ncnc2cn1  activity vs control (PKN1; enzyme activity, inhibitor; 1 µM): 81%
CN1CCC(=C2c3ccccc3CCc3ccccc32)CC1  kon (HRH1; binding): 1.33e+06 M⁻¹ s⁻¹
Cc1ccc(-c2nn(-c3ccccc3)cc2C2c3sc(=O)[nH]c3SC3C(=O)N(c4ccccc4)C(=O)C32)cc1 (stereo not drawn)  inhibition (CA9; enzyme activity, inhibitor; 0.1 µM): 39%
Cc1ccc2c(=O)c3ccccc3n(CCCN)c2c1C.O=C(O)/C=C\C(=O)O  activity vs control (PKN1; enzyme activity, inhibitor; 1 µM): 64%
CN1CCC(=C(c2ccccc2)c2ccccc2)CC1  kon (HRH1; binding): 2e+06 M⁻¹ s⁻¹
Cc1c(Cn2c(C)nc3c(C(=O)O)cc(N4CCOCC4)cc32)cccc1C(F)(F)F  activity vs control (PKN1; enzyme activity, inhibitor; 1 µM): 88%
CC(C)(C)n1nnc([C@H](CCCNC(=N)CCl)NC(=O)c2ccccc2C(=O)O)n1  kinact/KI (PADI4; enzyme activity, inhibitor): 423 M⁻¹ s⁻¹
O=C(Nc1ccc([N+](=O)[O-])cc1Cl)c1ccc(Cl)cc1  inhibition (MAOB; enzyme activity, inhibitor; 1 µM, 20 min): 25%
N=C(CF)NCCC[C@H](NC(=O)c1ccccc1)c1nn[nH]n1  kinact/KI (PADI4; enzyme activity, inhibitor): 67.5 M⁻¹ s⁻¹
CN1CCC(C2c3ccccc3C=Cc3ccccc32)CC1  kon (HRH1; binding): 667000 M⁻¹ s⁻¹
O=C(Nc1ccc([N+](=O)[O-])cc1C(F)(F)F)c1cc(Cl)ccc1O  inhibition (MAOB; enzyme activity, inhibitor; 1 µM, 20 min): 30%
CCOC(=O)C1CSc2[nH]c(=O)sc2C1c1cn(-c2ccccc2)nc1-c1ccc(OC)cc1 (stereo not drawn)  inhibition (CA9; enzyme activity, inhibitor; 10 µM): 84.9%
O=C(Nc1ccc([N+](=O)[O-])cc1)c1cc(Cl)ccc1O  inhibition (MAOB; enzyme activity, inhibitor; 1 µM, 20 min): 66%
N=C(N)NCCC[C@H](NC(=O)[C@H](Cc1ccccc1)NC(=O)[C@@H](N)Cc1c[nH]cn1)C(=O)N[C@@H](Cc1c[nH]c2ccccc12)C(=O)O  Emax (Melanocortin receptor 5 (Mus musculus, UniProt P41149); cAMP, agonist; HEK293): 85%
N=C(CCl)NCCC[C@H](NC(=O)c1ccc(-c2ccccc2)cc1)c1nn[nH]n1  kinact/KI (PADI4; enzyme activity, inhibitor): 398 M⁻¹ s⁻¹
CN(C)CCOc1ccc(-c2nc(-c3ccncc3)c(-c3ccc4c(c3)CC/C4=N\O)[nH]2)cc1  activity vs control (PKN1; enzyme activity, inhibitor; 1 µM): 95%
COc1ccc(NC(=O)c2cc(Cl)ccc2O)cc1OC  inhibition (MAOB; enzyme activity, inhibitor; 1 µM, 20 min): 30%
N#Cc1cnc(Nc2cc(NC[C@H]3CNCCO3)c(C(F)(F)F)cn2)cn1  activity vs control (PKN1; enzyme activity, inhibitor; 1 µM): 86%
O=C1NC(=S)C(=Cc2cn(-c3ccccc3)nc2-c2ccc(Br)cc2)S1  inhibition (CA9; enzyme activity, inhibitor; 10 nM): 12%
C=CCn1c(=O)c2cnc(Nc3ccc(N4CCN(C)CC4)cc3)nc2n1-c1cccc(C(C)(C)O)n1  activity vs control (PKN1; enzyme activity, inhibitor; 1 µM): 60%
COc1cc(NC(C)=O)c(Cl)cc1C(=O)Nc1nccs1  inhibition (Endothelin receptor type B (EDNRB, Homo sapiens, UniProt P24530); cell-free assay; 10 µM): -13.1%
